Results gathered from unrelated publications.
Compare with care: the assays were run in different laboratories.
Target: Inhibitor of nuclear factor kappa-B kinase subunit beta (IKBKB, Homo sapiens, UniProt O14920)
Sequence (O14920 1-756, as in one of the studies): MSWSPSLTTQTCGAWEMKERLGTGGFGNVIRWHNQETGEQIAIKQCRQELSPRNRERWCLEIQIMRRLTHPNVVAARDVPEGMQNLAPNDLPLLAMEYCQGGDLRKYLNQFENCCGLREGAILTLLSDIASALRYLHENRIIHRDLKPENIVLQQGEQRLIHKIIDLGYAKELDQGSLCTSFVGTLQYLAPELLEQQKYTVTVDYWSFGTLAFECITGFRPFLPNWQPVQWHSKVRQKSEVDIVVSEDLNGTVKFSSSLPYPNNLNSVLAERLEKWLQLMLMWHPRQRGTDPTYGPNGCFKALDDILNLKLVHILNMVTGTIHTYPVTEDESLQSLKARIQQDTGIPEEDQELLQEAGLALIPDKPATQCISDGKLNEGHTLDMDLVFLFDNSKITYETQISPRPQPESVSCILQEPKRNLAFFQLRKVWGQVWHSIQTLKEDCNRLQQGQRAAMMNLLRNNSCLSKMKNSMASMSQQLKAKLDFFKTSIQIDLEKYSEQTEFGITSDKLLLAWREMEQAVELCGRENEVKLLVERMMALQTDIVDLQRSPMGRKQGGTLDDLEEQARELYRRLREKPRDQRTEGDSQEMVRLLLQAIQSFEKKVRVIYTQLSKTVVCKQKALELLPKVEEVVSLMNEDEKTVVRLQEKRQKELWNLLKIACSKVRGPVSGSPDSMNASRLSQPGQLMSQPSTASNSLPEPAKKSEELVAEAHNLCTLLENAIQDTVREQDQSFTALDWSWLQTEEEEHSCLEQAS

SMILES | effect on | action | method | concentration | measurement | result
COc1ncccc1-c1cnn2ccc(N3CCN(C(=O)OC(C)C)CC3)nc12 | binding | – | competition with immobilised ligand | 1 µM | remaining binding | 61%
Cn1cc(-c2cc(F)cc(N3CCn4c(cc5c4CCCC5)C3=O)c2CO)cc(Nc2ccc(N3CCN(C4COC4)CC3)cn2)c1=O | enzyme activity | inhibitor | – | 0.1 µM | inhibition | 5%
C#Cc1n[nH]c2c(-c3cn([C@@H](C)c4ccccc4)c(=O)[nH]c3=O)cc(F)cc12 | enzyme activity | inhibitor | – | 0.1 µM | inhibition | -2.2%
Nc1ncc(-c2nc(N3CCOCC3)nc(N3CCOCC3)n2)c(C(F)F)n1 | binding | – | competition with immobilised ligand | 10 µM | remaining binding | 77%
N#CC1(c2ccccn2)CCN(Cc2cc(C(=O)O)c(=O)n3ccccc23)CC1 | cell-free assay | – | competition with immobilised ligand | 1 µM | remaining binding | 100%
Cc1nn(C)cc1-c1nc2c(N3CCN(Cc4ccc(Cl)cc4)CC3)c(Cl)cnc2[nH]1 | binding | – | competition with immobilised ligand | 1 µM | remaining binding | 100%
O=c1[nH]c2ccccc2n1C1CCN(Cc2ccc(-c3[nH]c4cc5ncnc5cc4nc3-c3ccccc3)cc2)CC1 | enzyme activity | – | – | 0.5 µM | remaining activity | 101%
C#Cc1n[nH]c2c(-c3cn([C@@H](C)c4ccccn4)c(=O)[nH]c3=O)cc(F)cc12 | enzyme activity | inhibitor | – | 0.1 µM | inhibition | 0.8%
Cn1cncc1[C@](O)(COc1ccc(C#N)cc1-c1ccc(OC(F)(F)F)cc1)c1ccc(C#N)cc1 | cell-free assay | – | competition with immobilised ligand | 1 µM | remaining binding | 87%
CC(C)(C)c1cc(C=C(C#N)C#N)cc(Br)c1O | enzyme activity | inhibitor | – | 0.5 µM | remaining activity | 95.7%
